Laboratory results: ChEMBL document CHEMBL1773051, “Anti-inflammatory triterpenes from the leaves of Rosa laevigata” (J Nat Prod, 2011)
The source made the active and inactive calls. The rule behind the calls is not given here.

What was measured:
RAW264.7 [1] = experiment: Antiinflammatory activity against LPS-stimulated mouse RAW264.7 cells assessed as inhibition of TNFalpha production at 0.5 to 50 ug/ml pretreated for 4 hrs followed by challenge with 1 ug/mL LPS for 48 hrs by ELISA relative to control; format: functional, cell-based
RAW264.7 [2] = experiment: Antiinflammatory activity against LPS-stimulated mouse RAW264.7 cells assessed as inhibition of IL-6 production at 0.5 to 50 ug/ml pretreated for 4 hrs followed by challenge with 1 ug/mL LPS for 48 hrs by ELISA relative to control; format: functional, cell-based
RAW264.7 [3] = experiment: Antiinflammatory activity against LPS-stimulated mouse RAW264.7 cells assessed as inhibition of IL-10 production at 0.5 to 50 ug/ml pretreated for 4 hrs followed by challenge with 1 ug/mL LPS for 48 hrs by ELISA relative to control; format: functional, cell-based
RAW264.7 [4] = experiment: Antiinflammatory activity against LPS-stimulated mouse RAW264.7 cells assessed as inhibition of IL1-beta production at 0.5 to 50 ug/ml pretreated for 4 hrs followed by challenge with 1 ug/mL LPS for 48 hrs by ELISA relative to control; format: functional, cell-based
RAW264.7 [5] = experiment: Antiinflammatory activity against LPS-stimulated mouse RAW264.7 cells assessed as inhibition of nitric oxide production at 0.5 to 50 ug/ml pretreated for 4 hrs followed by challenge with 1 ug/mL LPS for 24 hrs by Griess reaction method relative to control
RAW264.7 [6] = experiment: Cytotoxicity against LPS-stimulated mouse RAW264.7 cells assessed as decrease in cell viability upto 100 ug/mL for 4 hrs by MTT assay in presence of 10 ug/mL LPS measured after 24 hrs
HEK293 [7] = experiment: Antiinflammatory activity against LPS-stimulated NF-kappaB activated human HEK293 cells at 200 ug/ml pretreated for 4 hrs followed by challenge with LPS for 48 hrs by luciferase assay; format: functional, cell-based
Outline: (§1)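 NF-κB reporter 293 cells grown in DMEM with 10% FBS, penicillin 100 U/mL and streptomycin 100 μg/mL. Compounds tested at 12.5, 25, 50, 100 and 200 μg/mL, added 4 h before stimulation with 1 μg/mL LPS for 48 h. Cells then washed twice in PBS (pH 7.4) and lysed in passive lysis buffer, and luciferase activity read.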

HEK293 [8] = experiment: Antiinflammatory activity against LPS-stimulated NF-kappaB activated human HEK293 cells at 100 ug/ml pretreated for 4 hrs followed by challenge with LPS for 48 hrs by luciferase assay; format: functional, cell-based; outline: as §1
RAW264.7 [9] = experiment: Cytotoxicity against LPS-stimulated mouse RAW264.7 cells assessed as cell viability upto 50 ug/mL for 4 hrs by MTT assay in presence of 0.01 to 1 ug/mL LPS measured after 24 hrs; format: cell-based
Outline: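 Viability of RAW 264.7 cells measured by MTT colorimetric assay after 24 h incubation with compounds. Compounds were tested up to 50 μg/mL alongside LPS at 0.01, 0.1 or 1 μg/mL, and at 100 μg/mL with 10 μg/mL LPS.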

HEK293 [10] = experiment: Antiinflammatory activity against LPS-stimulated NF-kappaB activated human HEK293 cells at 25 ug/ml pretreated for 4 hrs followed by challenge with LPS for 48 hrs by luciferase assay; format: functional, cell-based; outline: as §1
HEK293 [11] = experiment: Antiinflammatory activity against LPS-stimulated NF-kappaB activated human HEK293 cells at 12.5 ug/ml pretreated for 4 hrs followed by challenge with LPS for 48 hrs by luciferase assay; format: functional, cell-based; outline: as §1
HEK293 [12] = experiment: Antiinflammatory activity against LPS-stimulated NF-kappaB activated human HEK293 cells at 50 ug/ml pretreated for 4 hrs followed by challenge with LPS for 48 hrs by luciferase assay; format: functional, cell-based; outline: as §1

Structure (SMILES)	inhibition (RAW264.7 [1])	inhibition (RAW264.7 [2])	inhibition (RAW264.7 [3])	inhibition (RAW264.7 [4])	inhibition (RAW264.7 [5])	Activity (RAW264.7 [6])	Activity (HEK293 [7])	Activity (HEK293 [8])	Activity (RAW264.7 [9])	Activity (HEK293 [10])	Activity (HEK293 [11])	Activity (HEK293 [12])
C[C@]12CCC(=O)C=C1CC[C@@H]1[C@@H]2[C@@H](O)C[C@@]2(C)[C@H]1CC[C@]2(O)C(=O)CO	Active	Active	Active	Active	Active							
CC1(C)CC[C@]2(C(=O)O)CC[C@]3(C)C(=C2C1)CC[C@@H]1[C@@]2(C)C[C@@H](O)[C@H](O)C(C)(C)[C@@H]2CC[C@]13C	Active	Active	Active	Active	Active	Toxic	Active	Active	Non-toxic	Active	Active	Active
C[C@@H]1CC[C@]2(C(=O)O)CC[C@]3(C)C(=CC[C@@H]4[C@@]5(C)C[C@@H](O)[C@H](O)[C@@](C)(CO)[C@@H]5CC[C@]43C)[C@@H]2[C@]1(C)O	Active	Active	Active	Active	Active	Toxic	Active	Active	Non-toxic	Active	Active	Active
CC(=O)[C@H](C)CCC1=CC2=CC[C@@H]3[C@@]4(C)C[C@@H](O)[C@H](O)[C@@](C)(CO)[C@@H]4CC[C@@]3(C)[C@]2(C)CC1	Active	Active	Active	Active	Active	Toxic	Active	Active	Non-toxic	Active	Active	Active
CC1(C)CC[C@]2(C(=O)O)CC[C@]3(C)C(=CC[C@@H]4[C@@]5(C)C[C@@H](O)[C@@H](O)[C@@](C)(CO)[C@@H]5CC[C@]43C)[C@@H]2C1	Active	Active	Active	Active	Active	Toxic	Active	Active	Non-toxic	Active	Active	Active
